Tests used:
[1] = system: Nicotiana tabacum; assay: Concentration at which 50% of maximum response of callus yield derived from Nicotiana tabacum var is obtained; format: functional
Summary of the method: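 Three Nicotiana tabacum callus pieces of ca. 10 mg fresh weight were placed per culture. E50 is the concentration giving 50% of maximal callus yield.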

[2] = system: Nicotiana tabacum; assay: Inhibition of 50% growth of tobacco callus derived from Nicotiana tabacum var on medium with 0.05 uM kinetin but without anti-cytokinin; NR=not reached to the maximum growth within the concentration range tested; format: functional, organism-based
Summary of the method: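 Basal medium with 0.05 μM kinetin plus the test compound at a series of concentrations, pH 5.6 (1 N NaOH), autoclaved at 1.0 kg/cm² for 15 min. Three tobacco callus pieces of ca. 10 mg fresh weight were used per culture. I50 is the concentration giving 50% of the callus growth seen on kinetin medium without anticytokinin.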

SMILES | Log 1/E50 [1] | Log 1/I50 [2]
Cc1nc(NCCc2ccccc2)c2cc[nH]c2n1 | -1.37 | –
CC(C)=CCNc1[nH]c(C)nc2nccc1-2 | 0.08 | –
CCOCCNc1[nH]c(C)nc2nccc1-2 | -1.37 | –
Cc1nc(Nc2cccc(I)c2)c2cc[nH]c2n1 | -0.73 | –
Cc1cccc(Nc2[nH]c(C)nc3nccc2-3)c1 | -1.12 | –
Cc1nc(NCCO)c2cc[nH]c2n1 | – | Not reached
Cc1nc(Nc2cccc(Cl)c2)c2cc[nH]c2n1 | -0.66 | –
Cc1nc(NCc2ccccc2)c2cc[nH]c2n1 [ROLODINE] | -0.72 | –
CCCCCNc1[nH]c(C)nc2nccc1-2 | -0.72 | –
Cc1nc(Nc2cccc(Br)c2)c2cc[nH]c2n1 | -0.8 | –
CCCCC(CC)CNc1[nH]c(C)nc2nccc1-2 (stereo unspecified) | -0.84 | –
